Our source for the Emax and EC50 values is ChEMBL document CHEMBL2321661, “Synthesis and biological evaluation of 5-nitropyrimidine analogs with azabicyclic substituents as GPR119 agonists” (Bioorg Med Chem Lett, 2013).

For orientation: Emax means the maximal effect, on the per cent scale that the assay sets. One may read the EC50 as the concentration that produces a half-maximal response.

Assay [1] concerns the target T1, Glucose-dependent insulinotropic receptor (Homo sapiens) (UniProt Q8TDV5).
T1 sequence (whole entry): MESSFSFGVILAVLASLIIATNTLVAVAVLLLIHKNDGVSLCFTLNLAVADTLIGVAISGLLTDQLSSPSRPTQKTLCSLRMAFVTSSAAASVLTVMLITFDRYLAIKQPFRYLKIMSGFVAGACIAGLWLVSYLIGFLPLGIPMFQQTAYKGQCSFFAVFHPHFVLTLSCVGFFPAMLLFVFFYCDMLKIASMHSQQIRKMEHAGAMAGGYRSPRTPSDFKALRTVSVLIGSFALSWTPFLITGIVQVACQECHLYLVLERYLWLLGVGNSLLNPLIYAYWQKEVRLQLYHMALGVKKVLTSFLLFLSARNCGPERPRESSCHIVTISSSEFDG
The experiment in a line: Agonist activity at human GPR119 transfected in HEK293 cells assessed as cAMP stimulation relative to maximal effect of oleylethanolamine. It counts as functional, cell-based. The method, boiled down: (§1)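 HEK293 cells seeded at 4 × 10³ cells/well and grown 24 h, then transiently transfected with a human GPR119 expression plasmid by lipofection. After 24 h, compounds were applied in KRBH buffer with 0.1% BSA and IBMX for 60 min at 37 °C. Cells were lysed 10 min at room temperature (phosphate/KF/Triton, pH 7.0), and cAMP was read by HTRF.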

Assay [2] has as its target T2, Glucose-dependent insulinotropic receptor (Homo sapiens, UniProt Q8TDV5).
T2 sequence (Q8TDV5 whole entry): T1 sequence (whole entry)
The experiment in a line: Agonist activity at human GPR119 transfected in HEK293 cells assessed as concentration for 50 % cAMP stimulation of oleylethanolamine. It counts as functional, cell-based. The method, boiled down: as §1

The structures appear in SMILES notation.

With `CC(C)(C)OC(=O)N1[C@@H]2CC[C@H]1C[C@@H](CNc1ncnc(Nc3ccc(S(C)(=O)=O)cc3F)c1[N+](=O)[O-])C2`, the Emax in assay [1] turned out to be 53%. For the same molecule, the EC50 in assay [2] came to 6.7 nM. As for `CC(C)(C)OC(=O)N1[C@@H]2CC[C@H]1C[C@@H](Oc1ncnc(Nc3ccc(S(C)(=O)=O)cc3)c1[N+](=O)[O-])C2` (stereo in doubt; 13) [listing 1 of 2 here], the EC50 in assay [2] amounted to 14.5 nM. Regarding `CC(C)(C)OC(=O)N1[C@@H]2CC[C@H]1C[C@@H](Oc1ncnc(Nc3ccc(S(C)(=O)=O)cc3F)c1[N+](=O)[O-])C2` (stereo in doubt; 14) [listing 1 of 2 here], in assay [1], the Emax stood at 65%. Turning to `CC(C)(C)OC(=O)N1[C@@H]2CC[C@H]1C[C@@H](CNc1ncnc(Nc3ccc(S(C)(=O)=O)cc3)c1[N+](=O)[O-])C2`, the Emax in assay [1] came to 41%. Further, the EC50 in assay [2] is greater than 10000 nM. As for `CC(C)(C)OC(=O)N1[C@@H]2CC[C@H]1C[C@@H](Oc1ncnc(Nc3ccc(S(C)(=O)=O)cc3)c1[N+](=O)[O-])C2` (stereo in doubt; 11) [listing 1 of 2 here], in assay [2], the half-maximal effective concentration (EC50) amounted to 4.9 nM. Consider `CC(C)(C)OC(=O)N1[C@@H]2CC[C@H]1C[C@@H](Oc1ncnc(Nc3ccc(S(C)(=O)=O)cc3)c1[N+](=O)[O-])C2` (stereo in doubt; 11) [listing 2 of 2 here], for which the Emax in assay [1] worked out at 99%.

Regarding `CC(C)(C)OC(=O)N1[C@@H]2CC[C@H]1C[C@@H](Oc1ncnc(Nc3ccc(S(C)(=O)=O)cc3F)c1[N+](=O)[O-])C2` (stereo in doubt; 14) [listing 2 of 2 here], in assay [2], the EC50 came to 1.4 nM. On to `CC(C)(C)OC(=O)N1[C@@H]2CC[C@H]1C[C@H](Nc1ncnc(Nc3ccc(S(C)(=O)=O)cc3F)c1[N+](=O)[O-])C2`, for which the maximal effect (Emax) in assay [1] came to 99%. In addition, in assay [2], the EC50 is 1.5 nM. Consider `CC(C)(C)OC(=O)N1[C@@H]2CC[C@H]1C[C@@H](Oc1ncnc(Nc3ccc(S(C)(=O)=O)cc3F)c1[N+](=O)[O-])C2` (stereo in doubt; 12) [listing 1 of 2 here], for which the EC50 in assay [2] was found to be 1.5 nM. As for `CC(C)(C)OC(=O)N1[C@@H]2CC[C@H]1C[C@H](Nc1ncnc(Nc3ccc(S(C)(=O)=O)cc3)c1[N+](=O)[O-])C2`, in assay [1], the Emax was 139%. The EC50 in assay [2] amounted to 11.5 nM.

With `CCCCCCCC/C=C\CCCCCCCC(=O)NCCO`, the Emax in assay [1] was found to be 100%. Still for that read-out and setting: then `CC(C)(C)OC(=O)N1[C@@H]2CC[C@H]1C[C@@H](Oc1ncnc(Nc3ccc(S(C)(=O)=O)cc3F)c1[N+](=O)[O-])C2` (stereo in doubt; 12) [listing 2 of 2 here], with 116%.

On to `CC(C)(C)OC(=O)N1[C@@H]2CC[C@H]1C[C@@H](Oc1ncnc(Nc3ccc(S(C)(=O)=O)cc3)c1[N+](=O)[O-])C2` (stereo in doubt; 13) [listing 2 of 2 here], for which the maximal response (Emax) in assay [1] worked out at 69%.
